# Measured values reported in PMC8606320 (Bioorganic & Medicinal Chemistry, 2021).
# Assays:
# SARS-CoV-2 [1] = assay type: cell-based
# [2] = In vivo acute toxicity assay; settings: oral 230 mg/kg twice a day
# Method in brief: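 Test compounds as sulfate salts, dissolved in physiological saline. Mice (25 g) were fasted overnight: 16 male and 16 female in four groups (n = 8), male and female vehicle controls and male and female test groups. They were dosed intragastrically with vehicle or 230 mg/kg twice a day. Death, daily behaviour and body weight were monitored for 20 days, and survival was plotted as curves.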
# SARS-CoV-2 [3] = settings: COVID-19 patients, on the 6th day; cited from earlier work
compound,measurement,setting,value
(S)-2-((4-((7-chloroquinolin-4-yl) amino) pentyl) (ethyl) amino) ethan-1-ol sulfate [S-HCQ],inhibition of cytopathic changes caused by the virus,SARS-CoV-2 [1],complete inhibition
same,day at which mice appeared malaise,[2]; monitored 20 days,9 dpd
"CCC(CC)COC(=O)[C@H](C)N[P@](=O)(OC[C@H]1O[C@@](C#N)(c2ccc3c(N)ncnn23)[C@H](O)[C@@H]1O)Oc1ccccc1 [Remdesivir, reference compound]",inhibition of the occurrence of lesions (CPE),SARS-CoV-2 [1],completely inhibited
"CCN(CCO)CCCC(C)Nc1ccnc2cc(Cl)ccc12.O=S(=O)(O)O (racemic) [Rac-HCQ, hydroxychloroquine, reference compound]",nasopharyngeal swab virus negative rate,SARS-CoV-2 [3],57.1%
same,inhibition of cytopathic changes caused by the virus,SARS-CoV-2 [1],complete inhibition
(R)-2-((4-((7-chloroquinolin-4-yl) amino) pentyl) (ethyl) amino) ethan-1-ol sulfate [R-HCQ],inhibition of cytopathic changes caused by the virus,SARS-CoV-2 [1],complete inhibition
same,tolerability in mice compared to Rac-HCQ and S-HCQ,[2],better tolerated
same,day until which mice performed well,[2]; monitored 20 days,12 dpd
